The text below walks through data of article PMC3136873 (Archives of biochemistry and biophysics, 2011).

Data set [1] deals with ALAS/AONS. Nature of the data set: continuous coupled spectrophotometric assay. It counts as biochemical, Mus musculus; Escherichia coli. To be noted: read-out: KmSCoA; ALAS site; co-substrate glycine; 30 °C. An outline of the steps: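 ALAS/AONS chimera was expressed in E. coli DH5α and purified by 20–40% ammonium sulfate fractionation, Ultrogel ACA-44 gel filtration and Q-Sepharose (100–150 mM KCl gradient). Its concentration was taken on a 96 kD subunit basis. ALAS-site activity was read continuously by spectrophotometry at 30 °C, varying one substrate with the other held constant. Km came from Michaelis-Menten nonlinear regression.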

Data set [2] deals with T1, ALAS/ALAS (single chain dimeric ALAS) (Mus musculus, UniProt P08680).
T1 sequence (P08680 50-587): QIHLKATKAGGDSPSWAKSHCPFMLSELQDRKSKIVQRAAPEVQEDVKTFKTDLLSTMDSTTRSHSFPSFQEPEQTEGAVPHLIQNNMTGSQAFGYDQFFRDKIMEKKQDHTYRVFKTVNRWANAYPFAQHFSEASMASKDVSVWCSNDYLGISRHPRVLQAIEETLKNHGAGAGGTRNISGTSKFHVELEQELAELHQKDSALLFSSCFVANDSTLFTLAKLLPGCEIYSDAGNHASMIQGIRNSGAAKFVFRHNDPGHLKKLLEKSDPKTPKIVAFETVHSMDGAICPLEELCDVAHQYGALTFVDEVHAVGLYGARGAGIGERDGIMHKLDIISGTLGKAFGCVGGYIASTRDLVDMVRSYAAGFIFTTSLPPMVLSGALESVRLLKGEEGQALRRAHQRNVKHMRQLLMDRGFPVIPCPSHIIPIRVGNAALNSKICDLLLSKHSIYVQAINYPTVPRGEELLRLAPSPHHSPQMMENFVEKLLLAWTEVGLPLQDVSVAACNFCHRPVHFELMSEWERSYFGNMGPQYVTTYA
Nature of the data set: dissociation constant for ALA binding.

Data set [3] concerns the molecule itself. Briefly: SEC. In general terms: In gel filtration, larger molecules generally elute earlier.

On to `CC(C)(COP(=O)(O)OP(=O)(O)OC[C@H]1O[C@@H](n2cnc3c(N)ncnc32)[C@H](O)[C@@H]1OP(=O)(O)O)[C@@H](O)C(=O)NCCC(=O)NCCSC(=O)CCC(=O)O` [SCoA, succinyl-CoA], for which, in data set [1], the Km was 1.5 ± 0.2 µM. What is called Kd is a measure of binding affinity in units of concentration. The low end stands for a tighter complex, the high end for a looser complex. On to `NCC(=O)CCC(=O)O` [ALA, 5-aminolevulinate], for which, in data set [2], binding was put at a Kd of 1.46 ± 0.01 µM.

B1: ALAS/AONS chimera (single-chain chimera of murine erythroid 5-aminolevulinate synthase and E. coli 8-amino-7-oxononanoate synthase) (enzyme, murine | E. coli)
chain: QIHLKATKAGGDSPSWAKSHCPFMLSELQDRKSKIVQRAAPEVQEDVKTFKTDLLSTMDSTTRSHSFPSFQEPEQTEGAVPHLIQNNMTGSQAFGYDQFFRDKIMEKKQDHTYRVFKTVNRWANAYPFAQHFSEASMASKDVSVWCSNDYLGISRHPRVLQAIEETLKNHGAGAGGTRNISGTSKFHVELEQELAELHQKDSALLFSSCFVANDSTLFTLAKLLPGCEIYSDAGNHASMIQGIRNSGAAKFVFRHNDPGHLKKLLEKSDPKTPKIVAFETVHSMDGAICPLEELCDVAHQYGALTFVDEVHAVGLYGARGAGIGERDGIMHKLDIISGTLGKAFGCVGGYIASTRDLVDMVRSYAAGFIFTTSLPPMVLSGALESVRLLKGEEGQALRRAHQRNVKHMRQLLMDRGFPVIPCPSHIIPIRVGNAALNSKICDLLLSKHSIYVQAINYPTVPRGEELLRLAPSPHHSPQMMENFVEKLLLAWTEVGLPLQDVSVAACNFCHRPVHFELMSEWERSYFGNMGPQYVTTYAELMSWQEKINAALDARRAADALRRRYPVAQGAGRWLVADDRQYLNFSSNDYLGLSHHPQIIRAWQQGAEQFGIGSGGSGHVSGYSVVHQALEEELAEWLGYSRALLFISGFAANQAVIAAMMAKEDRIAADRLSHASLLEAASLSPSQLRRFAHNDVTHLARLLASPCPGQQMVVTEGVFSMDGDSAPLAEIQQVTQQHNGWLMVDDAHGTGVIGEQGRGSCWLQKVKPELLVVTFGKGFGVSGAAVLCSSTVADYLLQFARHLIYSTSMPPAQAQALRASLAVIRSDEGDARREKLAALITRFRAGVQDLPFTLADSCSAIQPLIVGDNSRALQLAEKLRQQGCWVTAIRPPTVPAGTARLRLTLTAAHEMQDIDRLLEVLHGNG
For orientation: stoichiometry N means the number of molecules, sites or subunits per partner or assembly. For B1, the “stoichiometry N” value in data set [3] worked out at 2.
